# Where a name gives a salt, the structure may show the parent alone. The source made the active and inactive calls. The calls are words filed in the database; no cut-off is given here.
# What was measured:
# [1] = target: T1, Focal adhesion kinase 1 (Homo sapiens, UniProt Q05397); assay: Binding affinity to biotinylated human FAK FAT domain by biolayer interoferometry
# Outline: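 Bio-layer interferometry on super streptavidin biosensor tips, pre-wetted in buffer for a baseline before FAT protein immobilization. Association and dissociation measured over 210 s at two small-molecule concentrations. Kon, Koff and Kd derived from the kinetic fits.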
# [2] = target: T2, Focal adhesion kinase 1/vascular endothelial growth factor receptor 3 (Homo sapiens) (UniProt P35916+Q05397); assay: Inhibition of FAK/VEGFR-3 interaction in human MIAPaCa2 cells transfected with retroviral expression vector pMSCV-LucSh assessed as reduction in VEGFR3 pan-phosphorylated tyrosine level after 24 hrs by immunoprecipitation assay; assay type: cell-based; conditions: MIA PaCa-2
# Outline: (§1)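 Cells treated at increasing doses for 24 h, then lysed in NP40 buffer with inhibitors. 500 or 800 µg lysate precleared, then immunoprecipitated with FAK 4.47 or VEGFR3 9D9, with isotype IgG and no-antibody controls, overnight with Protein A/G beads at 4 °C. Immunoblotted for pan-phosphotyrosine (4G10), total FAK and total VEGFR3. Bands quantified by densitometry.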
# [3] = target: T2, Focal adhesion kinase 1/vascular endothelial growth factor receptor 3 (Homo sapiens); assay: Inhibition of FAK/VEGFR-3 interaction in human MIAPaCa2 cells transfected with retroviral expression vector pMSCV-LucSh assessed as decrease in levels of VEGFR3 and phosphorylated tyrosine residues associated with FAK protein after 24 hrs by immunoprecipitation assay; assay type: cell-based; conditions: MIA PaCa-2; outline: as §1
# [4] = tested on: MIA PaCa-2; assay: Cytotoxicity against human MIAPaCa2 cells transfected with retroviral expression vector pMSCV-LucSh assessed as inhibition of colony formation at >10 uM after 14 days by 1,9-dimethyl-methylene blue staining-based assay; assay type: functional, cell-based
# Outline: (§2)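 700 cells/well seeded, and compound added at once at the specified concentrations. Incubated 10–14 days at 37 °C (figure legend gives 14 days). Colonies stained with 0.25% 1,9-dimethyl-methylene blue in 50% methanol for 1 h, washed, dried and scanned. Run in duplicate and repeated three times independently.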
# [5] = target: T2, Focal adhesion kinase 1/vascular endothelial growth factor receptor 3 (Homo sapiens); assay: Inhibition of FAK/VEGFR-3 interaction in human MIAPaCa2 cells transfected with retroviral expression vector pMSCV-LucSh assessed as decrease in levels of VEGFR3 and phosphorylated tyrosine residues associated with FAK protein after 24 hrs by densitometric analysis; assay type: cell-based; conditions: MIA PaCa-2; outline: as §1
# [6] = target: T2, Focal adhesion kinase 1/vascular endothelial growth factor receptor 3 (Homo sapiens); assay: Inhibition of FAK/VEGFR-3 interaction in human MIAPaCa2 cells transfected with retroviral expression vector pMSCV-LucSh assessed as reduction in VEGFR3 pan-phosphorylated tyrosine level after 24 hrs by densitometric analysis; assay type: cell-based; conditions: MIA PaCa-2; outline: as §1
# [7] = tested on: MCF7; assay: Cytotoxicity against human MCF7 cells overexpressing VEGFR-3/FAK assessed as inhibition of colony formation at >10 uM after 14 days by 1,9-dimethyl-methylene blue staining-based assay; assay type: functional, cell-based
# Outline: (§3)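 Colony formation. 700 cells/well seeded with compound added immediately, then incubated at 37 °C for 10–14 days (legend: 14 days). Colonies stained for 1 h with 0.25% 1,9-dimethyl-methylene blue in 50% methanol, washed, dried and scanned. Duplicate wells, three independent experiments.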
# [8] = tested on: U-87MG ATCC; assay: Cytotoxicity against human U87 cells assessed as growth inhibition at 50 uM after 72 hrs by MTS assay; assay type: functional, cell-based
# Outline: (§4)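 MTS assay. Cells kept in DMEM with 10% FBS, plated at 5000 cells/well and left to attach overnight, then exposed to compound (screening at 50 µM) for 72 h at 37 °C. MTS reagent added for about 1 h, then absorbance read at 570 nm. Viability normalized to DMSO/untreated controls. Three independent experiments, 3–5 replicate wells per concentration.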
# [9] = tested on: MDA-MB-231; assay: Cytotoxicity against human MDA-MB-231 cells assessed as growth inhibition at 50 uM after 72 hrs by MTS assay; assay type: functional, cell-based; outline: as §4
# [10] = tested on: MIA PaCa-2; assay: Cytotoxicity against human MIAPaCa2 cells transfected with retroviral expression vector pMSCV-LucSh assessed as growth inhibition at 50 uM after 72 hrs by MTS assay; assay type: functional, cell-based
# Outline: (§5)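 Cells seeded at 5000/well, attached overnight, then given 50 µM of each analog for 72 h at 37 °C. MTS reagent added for about 1 h, absorbance read at 570 nm. Viability normalized to DMSO/untreated controls. Three independent experiments, each with 3–5 replicate wells per concentration. Cells kept in DMEM with 10% FBS.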
# [11] = tested on: C8161; assay: Cytotoxicity against human C8161 cells assessed as growth inhibition at 50 uM after 72 hrs by MTS assay; assay type: functional, cell-based; outline: as §4
# [12] = tested on: PANC-1; assay: Cytotoxicity against human PANC1 cells transfected with retroviral expression vector pMSCV-LucSh assessed as growth inhibition at 50 uM after 72 hrs by MTS assay; assay type: functional, cell-based; outline: as §5
# [13] = tested on: A-375; assay: Cytotoxicity against human A375 cells assessed as growth inhibition at 50 uM after 72 hrs by MTS assay; assay type: functional, cell-based; outline: as §4
# [14] = tested on: MCF7; assay: Induction of apoptosis in human MCF7 cells overexpressing VEGFR-3/FAK assessed as increase in PARP cleavage after 24 hrs; assay type: functional, cell-based
# Outline: (§6)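 MCF7-VEGFR3 cells grown to about 80% confluence, then given compound at the indicated concentrations for 24 h at 37 °C. Lysed in 1% NP40 buffer with phosphatase and protease inhibitors. 30 µg protein run by SDS-PAGE and immunoblotted with caspase-3 and PARP rabbit polyclonal antibodies, detected by ECL.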
# [15] = target: T2, Focal adhesion kinase 1/vascular endothelial growth factor receptor 3 (Homo sapiens); assay: Inhibition of FAK/VEGFR-3 interaction in human MCF7 cells assessed as decrease in VEGFR3 protein level at 10 uM after 24 hrs by immunoprecipitation assay; assay type: cell-based
# Outline: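 MCF7-VEGFR3 cells treated with selected analogs for 24 h, then lysed in NP40 buffer. FAK immunoprecipitated with clone 4.47 after preclearing, 2 h antibody binding and overnight incubation with Protein A/G beads at 4 °C. Co-precipitated VEGFR3 and total FAK detected by immunoblot on 7.5% gel.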
# [16] = tested on: MIA PaCa-2; assay: Cytotoxicity against human MIAPaCa2 cells transfected with retroviral expression vector pMSCV-LucSh assessed as inhibition of colony formation at 10 uM after 14 days by 1,9-dimethyl-methylene blue staining-based assay; assay type: functional, cell-based; outline: as §2
# [17] = target: Vascular endothelial growth factor receptor 3 (Homo sapiens) (UniProt P35916); assay: Inhibition of FLT4 (unknown origin) at 1 uM by Z'-LYTE assay relative to control
# Outline: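 Z'-LYTE SelectScreen single-point biochemical kinase assay, run as a contracted service. Compound at 1 µM and ATP at 100 µM in the reaction. Percent inhibition calculated per the Z'-LYTE analysis protocol, given as the mean of two independent runs.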
# [18] = tested on: MIA PaCa-2; assay: Induction of apoptosis in human MIAPaCa2 cells transfected with retroviral expression vector pMSCV-LucSh at 70 uM after 24 hrs by CellEvent/TMRM dye-based microscopic analysis; assay type: functional, cell-based
# Outline: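 10,000 cells/well plated and adhered overnight, then drug added for 24 h. Stained with 5 µM CellEvent caspase-3/7 dye plus 2.5 µM TMRM in PBS, 30 min at 37 °C in the dark. Imaged by fluorescence microscopy, and bright-green apoptotic nuclei counted in 6–8 fields per condition. Percent apoptosis normalized to control, from three independent experiments, compared by Student t test.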
# [19] = target: Insulin-like growth factor 1 receptor (Homo sapiens) (UniProt P08069); assay: Inhibition of IGF1R (unknown origin) at 1 uM by Z'-LYTE assay relative to control
# Outline: (§7)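 Z'-LYTE SelectScreen single-point biochemical kinase assay, done by an outside service. Compound at 1 µM with 100 µM ATP in the reaction. Percent inhibition calculated per the Z'-LYTE analysis protocol, as the mean of two independent runs.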
# [20] = tested on: MIA PaCa-2; assay: Induction of apoptosis in human MIAPaCa2 cells transfected with retroviral expression vector pMSCV-LucSh assessed as increase in PARP cleavage after 24 hrs; assay type: functional, cell-based
# Outline: (§8)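 Cells seeded to reach about 80% confluence at 24 h, then drug-treated at increasing doses for 24 h at 37 °C. Lysed in 1% NP40 buffer with protease and phosphatase inhibitors. 30 µg protein run on SDS gel and transferred to PVDF. Immunoblotted overnight at 4 °C with caspase-3 and PARP rabbit polyclonals for cleavage products. ECL detection.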
# [21] = target: T1, Focal adhesion kinase 1; assay: Inhibition of PTK2 (unknown origin) at 1 uM by Z'-LYTE assay relative to control; outline: as §7
# Target sequence in this assay (Q05397 2-1052 limits assumed): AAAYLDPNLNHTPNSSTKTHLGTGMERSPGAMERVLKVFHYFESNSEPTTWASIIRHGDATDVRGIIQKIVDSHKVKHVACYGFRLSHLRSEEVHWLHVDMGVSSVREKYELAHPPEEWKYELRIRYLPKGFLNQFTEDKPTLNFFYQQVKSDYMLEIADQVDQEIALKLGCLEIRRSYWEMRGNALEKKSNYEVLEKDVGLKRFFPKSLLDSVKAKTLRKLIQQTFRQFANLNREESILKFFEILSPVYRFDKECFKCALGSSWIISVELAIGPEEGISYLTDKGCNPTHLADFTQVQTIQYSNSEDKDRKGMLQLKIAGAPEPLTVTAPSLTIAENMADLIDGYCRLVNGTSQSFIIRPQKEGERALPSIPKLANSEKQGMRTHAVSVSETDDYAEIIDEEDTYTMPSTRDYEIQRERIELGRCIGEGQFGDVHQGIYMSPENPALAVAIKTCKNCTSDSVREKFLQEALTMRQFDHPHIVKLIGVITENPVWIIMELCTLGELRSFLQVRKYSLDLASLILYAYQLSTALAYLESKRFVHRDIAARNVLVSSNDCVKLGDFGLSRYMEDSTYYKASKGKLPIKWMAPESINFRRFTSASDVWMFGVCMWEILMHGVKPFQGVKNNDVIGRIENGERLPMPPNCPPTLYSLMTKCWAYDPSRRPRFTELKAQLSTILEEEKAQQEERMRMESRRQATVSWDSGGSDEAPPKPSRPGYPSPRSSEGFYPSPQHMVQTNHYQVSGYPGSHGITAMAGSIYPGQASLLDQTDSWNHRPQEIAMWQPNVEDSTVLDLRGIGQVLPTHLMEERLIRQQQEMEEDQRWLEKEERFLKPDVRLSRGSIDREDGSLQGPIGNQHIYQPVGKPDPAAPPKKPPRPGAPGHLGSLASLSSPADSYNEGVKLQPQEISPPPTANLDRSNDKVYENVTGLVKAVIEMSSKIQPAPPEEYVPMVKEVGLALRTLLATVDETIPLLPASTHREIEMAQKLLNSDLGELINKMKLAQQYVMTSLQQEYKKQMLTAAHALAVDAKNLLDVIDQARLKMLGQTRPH
# [22] = target: Platelet-derived growth factor receptor alpha (Homo sapiens) (UniProt P16234); assay: Inhibition of PDGFRA (unknown origin) at 1 uM by Z'-LYTE assay relative to control; outline: as §7
# [23] = tested on: MCF7; assay: Induction of apoptosis in human MCF7 cells overexpressing VEGFR-3/FAK assessed as increase in caspase-3 cleavage after 24 hrs; assay type: functional, cell-based; outline: as §6
# [24] = target: Epidermal growth factor receptor (Homo sapiens) (UniProt P00533); assay: Inhibition of EGFR (unknown origin) at 1 uM by Z'-LYTE assay relative to control; outline: as §7
# [25] = tested on: MCF7; assay: Cytotoxicity against human MCF7 cells overexpressing VEGFR-3/FAK assessed as inhibition of colony formation at 10 uM after 14 days by 1,9-dimethyl-methylene blue staining-based assay; assay type: functional, cell-based; outline: as §3
# [26] = tested on: MIA PaCa-2; assay: Induction of apoptosis in human MIAPaCa2 cells transfected with retroviral expression vector pMSCV-LucSh assessed as increase in caspase-3 cleavage after 24 hrs; assay type: functional, cell-based; outline: as §8
# [27] = target: Proto-oncogene tyrosine-protein kinase Src (Homo sapiens) (UniProt P12931); assay: Inhibition of SRC (unknown origin) at 1 uM by Z'-LYTE assay relative to control; outline: as §7
# [28] = target: Protein-tyrosine kinase 2-beta (Homo sapiens) (UniProt Q14289); assay: Inhibition of PTK2B (unknown origin) at 1 uM by Z'-LYTE assay relative to control; outline: as §7
# [29] = target: Vascular endothelial growth factor receptor 1 (Homo sapiens) (UniProt P17948); assay: Inhibition of FLT1 (unknown origin) at 1 uM by Z'-LYTE assay relative to control; outline: as §7
# [30] = target: RAC-alpha serine/threonine-protein kinase (Homo sapiens) (UniProt P31749); assay: Inhibition of AKT1 (unknown origin) at 1 uM by Z'-LYTE assay relative to control; outline: as §7
# [31] = tested on: MCF7; assay: Cytotoxicity against human MCF7 cells overexpressing VEGFR-3/FAK after 72 hrs by MTS assay; assay type: functional, cell-based; outline: as §4
# [32] = target: Vascular endothelial growth factor receptor 2 (Homo sapiens) (UniProt P35968); assay: Inhibition of KDR (unknown origin) at 1 uM by Z'-LYTE assay relative to control; outline: as §7
# T2 sequence (P35916 whole entry, looked up): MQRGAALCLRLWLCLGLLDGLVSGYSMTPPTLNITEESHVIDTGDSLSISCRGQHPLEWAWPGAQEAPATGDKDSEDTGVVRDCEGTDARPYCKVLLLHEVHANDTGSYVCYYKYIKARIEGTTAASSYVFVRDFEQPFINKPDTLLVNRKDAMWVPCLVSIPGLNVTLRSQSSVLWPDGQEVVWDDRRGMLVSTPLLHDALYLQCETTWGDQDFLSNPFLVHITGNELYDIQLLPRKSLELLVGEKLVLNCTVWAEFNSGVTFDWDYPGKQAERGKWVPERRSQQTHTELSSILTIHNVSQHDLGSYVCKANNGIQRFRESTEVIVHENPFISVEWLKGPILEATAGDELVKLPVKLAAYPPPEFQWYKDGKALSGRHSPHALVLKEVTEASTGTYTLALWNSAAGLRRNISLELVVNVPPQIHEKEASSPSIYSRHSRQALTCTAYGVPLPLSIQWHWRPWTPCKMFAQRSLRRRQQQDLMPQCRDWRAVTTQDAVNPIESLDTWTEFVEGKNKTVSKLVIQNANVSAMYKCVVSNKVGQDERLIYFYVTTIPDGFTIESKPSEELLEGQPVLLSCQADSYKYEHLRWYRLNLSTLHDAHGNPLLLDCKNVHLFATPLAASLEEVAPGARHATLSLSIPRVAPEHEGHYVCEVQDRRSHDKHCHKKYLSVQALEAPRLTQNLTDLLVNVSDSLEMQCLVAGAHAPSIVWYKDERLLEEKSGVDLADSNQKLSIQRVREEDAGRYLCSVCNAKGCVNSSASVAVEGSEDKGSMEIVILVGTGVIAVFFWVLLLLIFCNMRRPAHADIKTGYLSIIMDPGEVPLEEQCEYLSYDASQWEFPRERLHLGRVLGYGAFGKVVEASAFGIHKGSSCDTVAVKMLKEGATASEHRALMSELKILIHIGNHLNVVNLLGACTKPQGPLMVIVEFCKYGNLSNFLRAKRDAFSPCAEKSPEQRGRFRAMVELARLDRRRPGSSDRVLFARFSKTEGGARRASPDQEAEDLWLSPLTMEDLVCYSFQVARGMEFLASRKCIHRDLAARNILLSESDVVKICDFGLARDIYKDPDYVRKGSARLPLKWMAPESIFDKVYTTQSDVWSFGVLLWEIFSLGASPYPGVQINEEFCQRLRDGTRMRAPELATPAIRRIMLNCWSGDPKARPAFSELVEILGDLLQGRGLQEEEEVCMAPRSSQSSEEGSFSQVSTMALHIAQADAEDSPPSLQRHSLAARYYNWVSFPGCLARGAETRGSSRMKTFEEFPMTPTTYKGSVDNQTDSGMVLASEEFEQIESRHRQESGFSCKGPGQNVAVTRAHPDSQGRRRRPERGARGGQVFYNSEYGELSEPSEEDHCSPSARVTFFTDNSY
# T2 sequence (Q05397 whole entry, looked up): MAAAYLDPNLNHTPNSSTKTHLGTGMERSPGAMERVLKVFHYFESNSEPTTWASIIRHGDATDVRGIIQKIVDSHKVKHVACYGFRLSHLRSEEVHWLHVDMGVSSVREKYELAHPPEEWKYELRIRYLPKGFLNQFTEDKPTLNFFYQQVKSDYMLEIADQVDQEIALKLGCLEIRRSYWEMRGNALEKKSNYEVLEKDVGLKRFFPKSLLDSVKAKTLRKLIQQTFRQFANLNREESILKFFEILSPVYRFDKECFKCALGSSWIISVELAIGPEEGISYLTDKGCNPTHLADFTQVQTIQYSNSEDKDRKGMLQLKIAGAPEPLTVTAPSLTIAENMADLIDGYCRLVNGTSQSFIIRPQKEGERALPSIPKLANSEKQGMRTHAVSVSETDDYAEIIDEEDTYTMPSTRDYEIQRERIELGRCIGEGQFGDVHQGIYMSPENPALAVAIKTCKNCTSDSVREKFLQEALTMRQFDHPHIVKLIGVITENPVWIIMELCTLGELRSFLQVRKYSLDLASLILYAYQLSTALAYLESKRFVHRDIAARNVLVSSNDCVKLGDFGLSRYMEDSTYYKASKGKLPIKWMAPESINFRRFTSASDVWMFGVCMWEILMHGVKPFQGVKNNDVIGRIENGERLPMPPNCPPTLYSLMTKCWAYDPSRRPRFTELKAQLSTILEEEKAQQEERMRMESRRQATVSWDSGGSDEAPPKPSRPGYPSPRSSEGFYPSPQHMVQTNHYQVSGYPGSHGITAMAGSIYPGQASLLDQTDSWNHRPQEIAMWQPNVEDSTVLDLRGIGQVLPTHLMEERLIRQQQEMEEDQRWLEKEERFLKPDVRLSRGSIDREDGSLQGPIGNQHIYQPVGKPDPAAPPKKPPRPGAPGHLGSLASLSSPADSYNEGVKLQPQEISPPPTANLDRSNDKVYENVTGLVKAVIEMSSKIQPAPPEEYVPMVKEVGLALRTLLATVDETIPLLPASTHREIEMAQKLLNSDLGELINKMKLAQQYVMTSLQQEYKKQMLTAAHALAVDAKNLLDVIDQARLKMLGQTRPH
# Chain of Protein-tyrosine kinase 2-beta (Homo sapiens) (Q14289 whole entry, looked up): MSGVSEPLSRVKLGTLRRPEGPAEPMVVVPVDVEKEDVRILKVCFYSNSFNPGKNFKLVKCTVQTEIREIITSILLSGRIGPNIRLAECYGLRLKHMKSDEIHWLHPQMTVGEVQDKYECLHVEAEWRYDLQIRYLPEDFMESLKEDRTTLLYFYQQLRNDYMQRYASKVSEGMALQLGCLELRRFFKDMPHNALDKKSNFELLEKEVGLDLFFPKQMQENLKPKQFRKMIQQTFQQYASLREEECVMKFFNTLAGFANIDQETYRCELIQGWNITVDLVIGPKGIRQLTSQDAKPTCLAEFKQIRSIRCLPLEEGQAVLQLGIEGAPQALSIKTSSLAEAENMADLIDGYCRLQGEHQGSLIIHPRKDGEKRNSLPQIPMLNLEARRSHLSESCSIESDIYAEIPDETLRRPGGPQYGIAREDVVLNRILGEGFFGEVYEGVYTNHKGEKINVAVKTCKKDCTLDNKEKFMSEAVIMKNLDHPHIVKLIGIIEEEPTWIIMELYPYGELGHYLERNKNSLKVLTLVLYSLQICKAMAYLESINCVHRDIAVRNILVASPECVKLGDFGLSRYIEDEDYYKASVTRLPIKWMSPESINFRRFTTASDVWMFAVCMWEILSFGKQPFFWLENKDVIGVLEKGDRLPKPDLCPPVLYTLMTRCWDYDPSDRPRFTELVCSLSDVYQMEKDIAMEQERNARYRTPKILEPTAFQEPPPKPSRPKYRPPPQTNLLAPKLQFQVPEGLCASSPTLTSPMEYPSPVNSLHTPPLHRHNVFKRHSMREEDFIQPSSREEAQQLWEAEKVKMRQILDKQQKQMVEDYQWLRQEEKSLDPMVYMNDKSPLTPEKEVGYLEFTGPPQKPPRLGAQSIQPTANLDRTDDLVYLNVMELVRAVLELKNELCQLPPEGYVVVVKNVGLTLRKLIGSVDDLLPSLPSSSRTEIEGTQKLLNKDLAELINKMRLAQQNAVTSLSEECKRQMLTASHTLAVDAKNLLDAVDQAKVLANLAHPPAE
# Chain of Vascular endothelial growth factor receptor 3 (Homo sapiens) (P35916 whole entry): as the sequence (P35916 whole entry, looked up) above
# Chain of Proto-oncogene tyrosine-protein kinase Src (Homo sapiens) (P12931 2-536 limits assumed): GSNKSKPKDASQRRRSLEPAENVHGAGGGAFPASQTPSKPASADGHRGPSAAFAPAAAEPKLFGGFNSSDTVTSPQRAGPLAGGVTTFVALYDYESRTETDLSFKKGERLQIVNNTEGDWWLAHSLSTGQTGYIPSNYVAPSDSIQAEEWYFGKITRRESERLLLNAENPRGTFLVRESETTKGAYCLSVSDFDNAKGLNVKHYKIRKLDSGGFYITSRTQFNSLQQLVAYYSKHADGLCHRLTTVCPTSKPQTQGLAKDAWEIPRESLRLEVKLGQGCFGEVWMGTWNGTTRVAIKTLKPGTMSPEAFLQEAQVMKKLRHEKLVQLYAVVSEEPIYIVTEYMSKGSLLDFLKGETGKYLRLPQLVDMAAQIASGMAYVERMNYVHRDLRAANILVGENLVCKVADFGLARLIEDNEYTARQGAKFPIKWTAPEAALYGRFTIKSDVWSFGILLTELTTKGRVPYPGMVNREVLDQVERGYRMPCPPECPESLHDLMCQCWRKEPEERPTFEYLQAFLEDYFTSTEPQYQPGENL
smiles,measurement,setting,value
CN(C)CCN(Cc1ccc(Cl)cc1)c1ccccn1 [CHLORPYRAMIN HYDROCHLORIDE],Kd,[1],570 nM
same,inhibition,[2],Dose-dependent effect
same,inhibition,[3],Dose-dependent effect
same,inhibition,[4],Active
same,inhibition,[5],Dose-dependent effect
same,inhibition,[6],Dose-dependent effect
same,inhibition,[7],Active
CCCCCCCCCCN(CCN(C)C)c1ccccn1,growth inhibition (GI),[8],Active
same,growth inhibition (GI),[9],Active
same,growth inhibition (GI),[10],Active
same,growth inhibition (GI),[11],Active
same,growth inhibition (GI),[12],Active
same,growth inhibition (GI),[13],Active
CN(C)CCNc1ccccn1,Activity,[1],inactive
same,growth inhibition (GI),[8],inactive
same,growth inhibition (GI),[9],inactive
same,growth inhibition (GI),[10],inactive
same,growth inhibition (GI),[11],inactive
same,growth inhibition (GI),[12],inactive
same,growth inhibition (GI),[13],inactive
CCCCCCN(CCN(C)C)c1ccccc1,growth inhibition (GI),[8],inactive
same,growth inhibition (GI),[9],inactive
same,growth inhibition (GI),[10],inactive
same,growth inhibition (GI),[11],inactive
same,growth inhibition (GI),[12],inactive
same,growth inhibition (GI),[13],inactive
CCCN(CCN(C)C)c1ccccn1,growth inhibition (GI),[8],inactive
same,growth inhibition (GI),[9],inactive
same,growth inhibition (GI),[10],inactive
same,growth inhibition (GI),[11],inactive
same,growth inhibition (GI),[12],inactive
same,growth inhibition (GI),[13],inactive
CCCCCCCCCCCCN(CCN(C)C)c1ccccn1,growth inhibition (GI),[8],Active
same,growth inhibition (GI),[9],Active
same,growth inhibition (GI),[10],Active
same,growth inhibition (GI),[11],Active
same,growth inhibition (GI),[12],Active
same,growth inhibition (GI),[13],Active
CCCCCCCCN(CCN(C)C)c1ccccn1,growth inhibition (GI),[8],Active
same,growth inhibition (GI),[9],Active
same,growth inhibition (GI),[10],Active
same,growth inhibition (GI),[11],Active
same,growth inhibition (GI),[12],Active
same,growth inhibition (GI),[13],Active
CN(C)CCN(Cc1ccc(Cl)cc1)c1ccc2ccccc2n1,Kd,[1],18 nM
same,Activity,[14],Dose-dependent effect
same,inhibition,[15],Active
same,inhibition,[16],Active
same,inhibition,[17],4%
same,Activity,[18],Active
same,inhibition,[19],11%
same,inhibition,[2],Dose-dependent effect
same,Activity,[20],Dose-dependent effect
same,growth inhibition (GI),[10],Active
same,inhibition,[3],Dose-dependent effect
same,inhibition,[21],13%
same,inhibition,[22],8%
same,Activity,[23],Dose-dependent effect
same,inhibition,[24],4%
same,inhibition,[25],Active
same,Activity,[26],Dose-dependent effect
same,inhibition,[27],3%
same,growth inhibition (GI),[12],Active
same,inhibition,[5],Dose-dependent effect
same,inhibition,[28],0%
same,inhibition,[29],1%
same,inhibition,[30],7%
same,inhibition,[6],Dose-dependent effect
same,Activity,[31],Active
same,inhibition,[32],14%

# Source: ChEMBL document CHEMBL3259731, “Design, synthesis, and biological evaluation of novel FAK scaffold inhibitors targeting the FAK-VEGFR3 protein-protein interaction” (Eur J Med Chem, 2014)
